In brackets after ≈: the same amount, converted by molar mass. Where a SMILES comes first, the peptide text is derived from it.
Key:
Escherichia coli [1] = assay: Minimum inhibitory concentration (lowest peptide concentration) required to prevent visible bacterial growth after 18 hr of incubation at 37 C in Mueller-Hinton broth against Escherichia coli ML-35; type: functional
How it was run: (§1)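 Broth microdilution susceptibility test per NCCLS guidelines, in Mueller–Hinton broth with about 1.5–2.0 × 10^5 CFU/mL inoculum. Plates were incubated 18 h at 37 °C. MIC was taken as the lowest peptide concentration with no visible growth. Strains were ATCC strains or clinical isolates; E. coli O18:K1:H7 Bort is an encapsulated isolate from neonatal spinal fluid, and the S. aureus isolate is MRSA.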

Klebsiella pneumoniae [2] = assay: Minimum inhibitory concentration (lowest peptide concentration) required to prevent visible bacterial growth after 18 hr of incubation at 37 C in Mueller-Hinton broth against Klebsiella pneumoniae 79; type: functional; how it was run: as §1
Salmonella enteritidis [3] = assay: Minimum inhibitory concentration (lowest peptide concentration) required to prevent visible bacterial growth after 18 hr of incubation at 37 C in Mueller-Hinton broth against Salmonella enteritidis D5; settings: Salmonella enterica
Salmonella typhimurium = assay: Minimum inhibitory concentration (lowest peptide concentration) required to prevent visible bacterial growth after 18 hr of incubation at 37 C in Mueller-Hinton broth against Salmonella Typhimurium ATCC 14028; type: functional, Salmonella enterica subsp. enterica serovar Typhimurium; settings: Salmonella enterica; how it was run: as §1
Staphylococcus aureus = assay: Minimum inhibitory concentration (lowest peptide concentration) required to prevent visible bacterial growth after 18 hr of incubation at 37 C in Mueller-Hinton broth against Staphylococcus aureus G; type: functional; how it was run: as §1
[4] = test system: Staphylococcus epidermidis; assay: Minimum inhibitory concentration (lowest peptide concentration) required to prevent visible bacterial growth after 18 hr of incubation at 37 C in Mueller-Hinton broth against Staphylococcus epidermidis 4; type: functional; how it was run: as §1
Escherichia coli [5] = assay: Minimum inhibitory concentration (lowest peptide concentration) required to prevent visible bacterial growth after 18 hr of incubation at 37 C in Mueller-Hinton broth against Escherichia coli O18:K1:H7; type: functional; how it was run: as §1
Escherichia coli [6] = assay: Minimum inhibitory concentration (lowest peptide concentration) required to prevent visible bacterial growth after 18 hr of incubation at 37 C in Mueller-Hinton broth against Escherichia coli D22; type: functional; how it was run: as §1
Klebsiella pneumoniae [7] = assay: Minimum inhibitory concentration (lowest peptide concentration) required to prevent visible bacterial growth after 18 hr of incubation at 37 C in Mueller-Hinton broth against Klebsiella pneumoniae 22; type: functional; how it was run: as §1
Escherichia coli [8] = assay: Minimum inhibitory concentration (lowest peptide concentration) required to prevent visible bacterial growth after 18 hr of incubation at 37 C in Mueller-Hinton broth against Escherichia coli D21; type: functional; how it was run: as §1
Acinetobacter baumannii = assay: Minimum inhibitory concentration (lowest peptide concentration) required to prevent visible bacterial growth after 18 hr of incubation at 37 C in Mueller-Hinton broth against Acinetobacter baumannii 118A; type: functional; how it was run: as §1
Pseudomonas aeruginosa = assay: Minimum inhibitory concentration (lowest peptide concentration) required to prevent visible bacterial growth after 18 hr of incubation at 37 C in Mueller-Hinton broth against Pseudomonas aeruginosa ATCC 27853; type: functional; settings: ATCC 27853, 18 h; how it was run: as §1
Salmonella enteritidis [9] = assay: Minimum inhibitory concentration (lowest peptide concentration) required to prevent visible bacterial growth after 18 h of incubation at 37 C in Mueller-Hinton broth against […]; type: functional, Salmonella enterica subsp. enterica serovar Enteritidis; settings: Salmonella enterica; how it was run: as §1
Escherichia coli [10] = assay: Minimum inhibitory concentration (lowest peptide concentration) required to prevent visible bacterial growth after 18 hr of incubation at 37 C in Mueller-Hinton broth against Escherichia coli ATCC 25922; type: functional; settings: ATCC 25922, 18 h; how it was run: as §1

In the case of H-GNNRPVYIPQPRPTPHPRL-OH, the MIC (Escherichia coli [1]) is reported as greater than 128 µM, the MIC (Klebsiella pneumoniae [2]) is reported as greater than 128 µM and the MIC (Salmonella enteritidis [3]) is reported as greater than 128 µM. The MIC (Salmonella typhimurium) was greater than 128 µM, the MIC (Staphylococcus aureus) was greater than 64 µM and the MIC [4] was greater than 64 µM. The MIC (Escherichia coli [5]) was greater than 128 µM, the MIC (Escherichia coli [6]) was greater than 64 µM and the MIC (Klebsiella pneumoniae [7]) was greater than 128 µM. For the same compound, the MIC (Escherichia coli [8]) was greater than 64 µM, the MIC (Acinetobacter baumannii) was greater than 128 µM and the MIC (Pseudomonas aeruginosa) was greater than 128 µM. The MIC (Salmonella enteritidis [9]) was greater than 128 µM and the MIC (Escherichia coli [10]) was greater than 128 µM.

CC[C@H](C)[C@@H]1NC(=O)[C@@H]2CCCN2C(=O)[C@H](CCCNC(=N)N)NC(=O)[C@@H]2CCCN2C(=O)[C@H](Cc2cnc[nH]2)NC(=O)[C@H](CO)NC(=O)[C@H]([C@@H](C)O)NC(=O)[C@@H]2CCCN2C(=O)[C@H](CCCNC(=N)N)NC(=O)[C@@H]2CCCN2C(=O)[C@H](CO)NC(=O)[C@H](Cc2ccc(O)cc2)NC(=O)[C@@H]2CCCN2C(=O)[C@H](CCCNC(=N)N)NC(=O)[C@@H]2CCCN2C(=O)[C@H](CCCCN)NC(=O)CNC(=O)[C@H](C(C)C)NC(=O)[C@H](CCCNC(=N)N)NC(=O)[C@H]([C@@H](C)CC)NC(=O)[C@@H]2CCCN2C(=O)[C@H](CCCNC(=N)N)NC(=O)[C@@H]2CCCN2C(=O)[C@H](Cc2cnc[nH]2)NC(=O)[C@H](CO)NC(=O)[C@H]([C@@H](C)O)NC(=O)[C@@H]2CCCN2C(=O)[C@H](CCCNC(=N)N)NC(=O)[C@@H]2CCCN2C(=O)[C@H](CO)NC(=O)[C@H](Cc2ccc(O)cc2)NC(=O)[C@@H]2CCCN2C(=O)[C@H](CCCNC(=N)N)NC(=O)[C@@H]2CCCN2C(=O)[C@H](CCCCN)NC(=O)CNC(=O)[C@H](C(C)C)NC(=O)[C@H](CCCNC(=N)N)NC1=O (HELM PEPTIDE1{G.K.P.R.P.Y.S.P.R.P.T.S.H.P.R.P.I.R.V.G.K.P.R.P.Y.S.P.R.P.T.S.H.P.R.P.I.R.V}$PEPTIDE1,PEPTIDE1,1:R1-38:R2$$$V2.0) gave an MIC (Escherichia coli [1]) greater than 64 µM, an MIC (Klebsiella pneumoniae [2]) greater than 64 µM and an MIC (Salmonella enteritidis [3]) greater than 64 µM. It also gave an MIC (Salmonella typhimurium) greater than 64 µM, an MIC (Staphylococcus aureus) greater than 64 µM and an MIC [4] greater than 64 µM. For the same compound, the MIC (Escherichia coli [5]) was greater than 64 µM, the MIC (Escherichia coli [6]) was greater than 64 µM and the MIC (Klebsiella pneumoniae [7]) was greater than 64 µM. The MIC (Escherichia coli [8]) was greater than 64 µM, the MIC (Acinetobacter baumannii) was greater than 64 µM and the MIC (Pseudomonas aeruginosa) was greater than 64 µM. For the same compound, the MIC (Salmonella enteritidis [9]) was greater than 64 µM and the MIC (Escherichia coli [10]) was greater than 64 µM.

In the case of H-GKPRPYSPRPTSHPRPIRV-OH [DROSOCIN], the MIC (Escherichia coli [1]) is reported as 2 µM, the MIC (Klebsiella pneumoniae [2]) is reported as 64 µM and the MIC (Salmonella enteritidis [3]) is reported as 16 µM. It also gave an MIC (Salmonella typhimurium) of 32 µM, an MIC (Staphylococcus aureus) greater than 64 µM and an MIC [4] greater than 64 µM. It also gave an MIC (Escherichia coli [5]) of 8 µM, an MIC (Escherichia coli [6]) greater than 64 µM and an MIC (Klebsiella pneumoniae [7]) of 128 µM. For the same compound, the MIC (Escherichia coli [8]) was greater than 128 µM, the MIC (Acinetobacter baumannii) was greater than 128 µM and the MIC (Pseudomonas aeruginosa) was greater than 128 µM. The MIC (Salmonella enteritidis [9]) was 8 µM and the MIC (Escherichia coli [10]) was 4 µM.

CC[C@H](C)[C@H](NC(=O)[C@H](Cc1ccc(O)cc1)NC(=O)[C@@H](NC(=O)[C@@H]1CCCN1C(=O)[C@H](CCCNC(=N)N)NC(=O)[C@H](CC(N)=O)NC(=O)[C@H](CC(N)=O)NC(=O)CN)C(C)C)C(=O)N1CCC[C@H]1C(=O)N[C@@H](CCC(N)=O)C(=O)N1CCC[C@H]1C(=O)N[C@@H](CCCNC(=N)N)C(=O)N1CCC[C@H]1C(=O)N1CCC[C@H]1C(=O)N[C@@H](Cc1cnc[nH]1)C(=O)N1CCC[C@H]1C(=O)N[C@@H](CCCNC(=N)N)C(=O)N[C@@H](CC(C)C)C(=O)O [APIDAECIN] was tested, and the MIC (Escherichia coli [1]) was 4 µM (≈ 8.43 µg/mL), the MIC (Klebsiella pneumoniae [2]) was 32 µM (≈ 67.5 µg/mL) and the MIC (Salmonella enteritidis [3]) was 4 µM (≈ 8.43 µg/mL). The MIC (Salmonella typhimurium) was 8 µM (≈ 16.9 µg/mL), the MIC (Staphylococcus aureus) was greater than 64 µM and the MIC [4] was greater than 64 µM. The MIC (Escherichia coli [5]) was 4 µM (≈ 8.43 µg/mL), the MIC (Escherichia coli [6]) was 4 µM (≈ 8.43 µg/mL) and the MIC (Klebsiella pneumoniae [7]) was 32 µM (≈ 67.5 µg/mL). It also gave an MIC (Escherichia coli [8]) greater than 64 µM, an MIC (Acinetobacter baumannii) greater than 128 µM and an MIC (Pseudomonas aeruginosa) greater than 128 µM. For the same compound, the MIC (Salmonella enteritidis [9]) was 4 µM (≈ 8.43 µg/mL) and the MIC (Escherichia coli [10]) was 4 µM (≈ 8.43 µg/mL).

Compound CC[C@H](C)[C@@H]1NC(=O)[C@H](Cc2ccc(O)cc2)NC(=O)[C@H](C(C)C)NC(=O)[C@@H]2CCCN2C(=O)[C@H](CCCN=C(N)N)NC(=O)[C@H](CC(N)=O)NC(=O)[C@H](CC(N)=O)NC(=O)CNC(=O)[C@H](CC(C)C)NC(=O)[C@H](CCCN=C(N)N)NC(=O)[C@@H]2CCCN2C(=O)[C@H](Cc2c[nH]cn2)NC(=O)[C@@H]2CCCN2C(=O)[C@@H]2CCCN2C(=O)[C@H](CCCN=C(N)N)NC(=O)[C@@H]2CCCN2C(=O)[C@H](CCC(N)=O)NC(=O)[C@@H]2CCCN2C1=O (HELM PEPTIDE1{G.N.N.R.P.V.Y.I.P.Q.P.R.P.P.H.P.R.L}$PEPTIDE1,PEPTIDE1,1:R1-18:R2$$$V2.0) has an MIC (Escherichia coli [1]) of 64 µM (≈ 134 µg/mL), an MIC (Klebsiella pneumoniae [2]) greater than 64 µM and an MIC (Salmonella enteritidis [3]) greater than 64 µM. It also gave an MIC (Salmonella typhimurium) greater than 64 µM, an MIC (Staphylococcus aureus) greater than 64 µM and an MIC [4] greater than 64 µM. The MIC (Escherichia coli [5]) was 32 µM (≈ 66.9 µg/mL), the MIC (Escherichia coli [6]) was 64 µM (≈ 134 µg/mL) and the MIC (Klebsiella pneumoniae [7]) was greater than 64 µM. It also gave an MIC (Escherichia coli [8]) greater than 64 µM, an MIC (Acinetobacter baumannii) greater than 128 µM and an MIC (Pseudomonas aeruginosa) greater than 128 µM. For the same compound, the MIC (Salmonella enteritidis [9]) was greater than 64 µM and the MIC (Escherichia coli [10]) was greater than 64 µM.
